Data: ChEMBL document CHEMBL5331111, “Synthetic Biology Facilitates Semisynthetic Development of Type V Glycopeptide Antibiotics Targeting Vancomycin-Resistant Enterococcus” (J Med Chem, 2023)
In brackets after ≈: the same amount, converted by molar mass.

These molecules were tested on Mycobacterium tuberculosis variant bovis (assay: Antimycobacterial activity against Mycobacterium bovis BCG Pasteur ATCC 35734 assessed as inhibition of bacterial growth measured after 7 days by resazurin dye based analysis). Conditions: BCG Pasteur ATCC 35734, 168 h, time 7 day.
Assay type: functional
Method in brief: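 Strains grown in 7H9 broth with 0.2% glycerol, 10% OADC and 0.05% Tween-80. Inoculum was about 5 × 10^5 CFU/mL, checked by plating on 7H10/OADC agar to be 3–8 × 10^5. Read at 2 days for M. smegmatis and 7 days for M. tuberculosis H37Ra, M. bovis and M. avium. Resazurin 30 μg/mL was then added for one further day. Values are averages of at least two experiments.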

Compound	MIC
CN1C(=O)[C@@H](c2cc(Cl)c(O)c(Cl)c2)NC(=O)[C@@H]2NC(=O)[C@@H](c3cc(Cl)c(O)c(Cl)c3)NC(=O)[C@H](NC(=O)C(=O)c3cc(Cl)c(O)c(Cl)c3)Cc3c[nH]c4cc(ccc34)-c3cc2cc(c3O)Oc2ccc(cc2)C[C@H]1C(=O)N[C@@H](C(=O)O)c1ccc(O)cc1 [ISOCOMPLESTATIN]	64 µg/mL (≈ 48.2 µM)
CN1C(=O)[C@@H]2NC(=O)[C@@H]3NC(=O)[C@@H](c4ccc(O)cc4)NC(=O)[C@H](NC(=O)C(N)c4ccc(O)cc4)Cc4c[nH]c5cc(ccc45)-c4cc3cc(c4O)Oc3ccc(cc3)C[C@H]1C(=O)N[C@@H](C(=O)O)c1ccc(O)c(c1)Oc1ccc2cc1 (stereo partly drawn)	8 µg/mL (≈ 7.14 µM)
NNC(=O)c1ccncc1 [ISONIAZID]	0.13 µg/mL (≈ 0.948 µM)
